MC4R antag cAMP: MC4R antagonists of cAMP signaling, primary screen, cell-based, TR-FRET, antagonist arm of biased-ligand search; 0.48% of 360,000 active; inhibition, % at 6.5 µM; MC4R-expressing cells, MTII-stimulated cAMP, LANCE TR-FRET; AID 540295, 2011; Melanocortin receptor 4 (Homo sapiens), P32245;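 active = inhibition above its plate's cutoff, the mean of tested wells on that plate plus 3 SD, cut at about 29% in these data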
Target sequence (P32245 whole entry, looked up): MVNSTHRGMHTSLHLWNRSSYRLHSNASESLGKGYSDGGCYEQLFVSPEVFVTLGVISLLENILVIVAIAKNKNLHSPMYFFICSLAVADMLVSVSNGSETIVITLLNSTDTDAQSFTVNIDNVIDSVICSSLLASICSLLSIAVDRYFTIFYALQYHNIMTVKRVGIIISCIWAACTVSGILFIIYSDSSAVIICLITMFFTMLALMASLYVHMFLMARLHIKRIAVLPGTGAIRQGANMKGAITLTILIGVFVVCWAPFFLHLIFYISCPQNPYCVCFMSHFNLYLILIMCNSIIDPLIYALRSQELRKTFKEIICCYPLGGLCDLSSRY
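System: U2OS-MC4R stable cell line; Technique: Eu-cAMP/anti-cAMP TR-FRET, emission 671 nm; Repeats: single well per compound; Also added: Melanotan II; Dosing: one concentration, 6.5 µM nominal; Schedule: 30-min compound, 1-h challenge, 1-h detection, room temperature.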
MsrA act: bovine MsrA enzyme activators, primary screen, biochemical, absorbance, HTS. 0.3% of 360,000 active. purified bovine MsrA, absorbance read-out. activation, % at 10.6 µM. Methionine sulfoxide reductase A (Bos taurus); in the data active = activation above about 7.5%
MsrA inhibitor: bovine MsrA enzyme inhibitors, primary screen, biochemical, absorbance, HTS. Methionine sulfoxide reductase A (Bos taurus). purified bovine MsrA, absorbance read-out. inhibition, % at 15.5 µM. 0.75% of 360,000 active. AID 651718, 2012; in the data active = inhibition above about 4.5%
MC4R barr agon: MC4R agonists recruiting beta-arrestin, primary screen, cell-based, luminescence, agonist arm of biased-ligand search | activation, % at 8.9 µM | Melanocortin receptor 4 (Homo sapiens), P32245 | U2OS MC4R beta-arrestin complementation; percent of melanotan II response, DMSO zero | 0.98% of 360,000 active;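 active = activation above a per-plate cutoff, the mean activation of sample wells on that plate plus 3 SD, cut at about 8% in these data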
Hits are given with their value; - = inactive; . = no result given. A selection: hits, their analogues and other compounds. The true share with any hit is near 2.3%.

SMILES	MC4R antag cAMP	MsrA act	MsrA inhibitor	MC4R barr agon
COc1ccc(/C=C/C(=O)N2CCC(C(N)=O)CC2)cc1S(=O)(=O)N1CCOCC1	-	-	-	-
COc1ccc(C(=O)NNS(=O)(=O)c2ccc(OC)cc2)cc1	-	-	-	-
CC(=O)Nc1ccc(S(=O)(=O)N2CCN=C2SCc2ccc(F)cc2)cc1	-	-	-	-
COc1cccc(NC(=O)CN2C(=O)COc3ccc(S(=O)(=O)N4CCCCCC4)cc32)c1	-	-	-	-
CCOC(=O)c1nc(C)nc(Sc2n[nH]c(-c3ccc(C(C)(C)C)cc3)n2)c1C	-	-	-	9.3
COc1ccccc1C(=O)NC(=S)Nc1ccc(Cc2ccncc2)cc1	-	-	-	13
CC[C@]12c3[nH]c4ccccc4c3CCN1C(=O)C(CC(=O)NC/C=C(\C)CCC=C(C)C)C[C@@H]2C(=O)N1CCN(C(=O)C2CC2)CC1 (stereo partly drawn)	-	-	-	-
N/C(=N\OC(=O)c1ccc(Cl)c(Cl)c1)c1ccccn1	-	-	-	-
O=C(CSc1ccc(-c2ccc(-n3cccn3)cc2)nn1)Nc1ccccc1F	-	-	-	11
O=C(CCn1nnc(-c2cccs2)n1)N1CCc2ccccc2C1	-	-	-	-
CC(=O)Nc1ccc(S(=O)(=O)C(C#N)c2nc3ccccc3nc2NCCCO)cc1 (stereo not drawn)	-	-	4.6	-
COC(=O)C1=C(C)N(Cc2ccccc2)C(=NCCc2c[nH]c3ccccc23)N[C@H]1c1cccc(F)c1	-	-	-	8.2
O=C(Cn1cc(C(F)(F)F)ccc1=O)N/N=C/c1ccc(O)cc1	-	-	-	-
COc1ccc(CNC(=O)c2cc3c(C)nc4ccccc4c3o2)c(OC)c1	-	-	.	8.6
CCOC(=O)N1CCN(c2ccc(C(C)=O)cc2F)CC1C (stereo not drawn)	-	-	4.6	-
CCCCCc1ccc(OCCOCCn2c[n+](C)c3ccccc32)c(CCCCC)c1	-	-	.	17
CCOc1ccc(CNC(=O)NS(=O)(=O)c2ccc(OC)cc2)cc1	-	-	-	-
C=CCn1cccc(C(=O)Nc2ccc(SC)cc2)c1=O	-	-	-	-
N#CCOC(=O)[C@H](Cc1c[nH]c2ccccc12)NS(=O)(=O)c1ccc(Cl)cc1	34	-	-	-
O=C1C=CC(=O)N1c1ccccc1N1C(=O)C=CC1=O	37	-	-	-
O=C(O)c1ccc(N2C(=O)c3ccc(C(=O)c4cccc([N+](=O)[O-])c4)cc3C2=O)cc1	-	-	-	-
COc1cccc(C(C(=O)NC(C)(C)C)N(Cc2ccc(C)cc2)C(=O)CCC(=O)Nc2cc(C)on2)c1OC (stereo not drawn)	-	-	-	-
COc1ccc2cc1Oc1ccc(cc1)CC1c3c(cc(OC)c4c3Oc3cc5c(cc3O4)CCNC5C2)CCN1C (stereo not drawn)	-	-	.	45
Cc1ccc(C)c(NC(=S)N2CCN(c3cccc(C(F)(F)F)c3)CC2)c1	-	-	-	9.1
CCCC(=O)C1=C(O)C(C(=O)OC)C(C)(C)CC1=NC (stereo not drawn)	-	-	-	-
SMILES	MC4R antag cAMP	MsrA act	MsrA inhibitor	MC4R barr agon
O=C(CSc1cccc2cccnc12)N/N=C/c1ccncc1	-	-	-	-
Cc1cc(NC(=O)CSc2nc(-c3cccnc3)ccc2C#N)no1	-	-	-	-
FC(F)(F)c1cccc(N2CCN(C(=S)NC3CCCC3)CC2)c1	-	-	-	8.3
C=CCNC(=O)c1c(N)n(-c2ccc3c(c2)OCO3)c2nc3ccccc3nc12	-	-	-	8.7
Cc1ccc(C)c(-n2sc3ccc(F)cc3c2=O)c1	-	13	-	-
CCOC(=O)C1=C(C)NC(=O)NC1c1ccc(OC(C)C(=O)O)c(OC)c1 (stereo not drawn)	-	-	-	-
Cc1ccccc1OCC(=O)Nc1ccc2c(c1)Cc1ccccc1-2	-	-	.	28
O=C1C=CC(=O)N1c1ccc(OC(F)F)cc1	37	-	47	-
Cc1ccc(NC(=O)/C(=C\c2ccc3c(c2)OCO3)NC(=O)c2ccco2)cc1	-	-	4.5	-
CCN1CCN(CCNC(=O)c2ccc(/C=C3/Sc4ccccc4N(Cc4ccccc4C)C3=O)cc2)CC1	-	-	-	8.9
O=C(Cc1coc2ccc3ccccc3c12)NC1CCCc2ccccc21 (stereo not drawn)	-	-	-	9.1
CCOc1ccc(NC(=O)/C(C#N)=C\c2ccc(N3CCCC3)c(C)c2)cc1	-	-	-	13

Compound activity (PubChem)
